Lmaj promast – reduces viability of Leishmania major promastigotes. resazurin fluorescence viability. inhibition, % at 10 µM. 200,000 tested, 9% active. AID 1063; in the data active means inhibition above about 50%;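 further: promastigotes grown with compound for 44 hours at 28 °C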
ABCB1 inh – inhibitors of human ABCB1 transporter, ABCG2 counter-screen. CCRF-Adr cells, JC-1 efflux, flow cytometry. inhibition, % at 6.6 µM. 190,000 tested, 0.067% active; in the data active means inhibition above about 40%;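 further: higher value means more JC-1 retained so stronger ABCB1 efflux block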
RAM network inh – yeast RAM network inhibition. S. cerevisiae dse1pr::URA3 reporter, 5-FOA growth OD615, 2 d; analog-sensitive cbk1-as2 kinase mutant strain. 190,000 tested, 1.8% active. inhibition, % at 50 µM. AID 868;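 active means inhibition above a set limit, 3 SD over mean compound inhibition, cut at about 8.4% in these data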;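 further: inhibition rescues growth on 5-FOA so higher OD means more RAM inhibition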
ABCG2 inh – human ABCG2 inhibition, ABCB1 as counter-screen; 190,000 tested, 0.1% active; Q9UNQ0; IgMXP3 cells, JC-1 efflux, flow cytometry; AID 1325; inhibition, % at 6.6 µM;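 active means inhibition above 80%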
Target sequence (Q9UNQ0 whole entry, looked up): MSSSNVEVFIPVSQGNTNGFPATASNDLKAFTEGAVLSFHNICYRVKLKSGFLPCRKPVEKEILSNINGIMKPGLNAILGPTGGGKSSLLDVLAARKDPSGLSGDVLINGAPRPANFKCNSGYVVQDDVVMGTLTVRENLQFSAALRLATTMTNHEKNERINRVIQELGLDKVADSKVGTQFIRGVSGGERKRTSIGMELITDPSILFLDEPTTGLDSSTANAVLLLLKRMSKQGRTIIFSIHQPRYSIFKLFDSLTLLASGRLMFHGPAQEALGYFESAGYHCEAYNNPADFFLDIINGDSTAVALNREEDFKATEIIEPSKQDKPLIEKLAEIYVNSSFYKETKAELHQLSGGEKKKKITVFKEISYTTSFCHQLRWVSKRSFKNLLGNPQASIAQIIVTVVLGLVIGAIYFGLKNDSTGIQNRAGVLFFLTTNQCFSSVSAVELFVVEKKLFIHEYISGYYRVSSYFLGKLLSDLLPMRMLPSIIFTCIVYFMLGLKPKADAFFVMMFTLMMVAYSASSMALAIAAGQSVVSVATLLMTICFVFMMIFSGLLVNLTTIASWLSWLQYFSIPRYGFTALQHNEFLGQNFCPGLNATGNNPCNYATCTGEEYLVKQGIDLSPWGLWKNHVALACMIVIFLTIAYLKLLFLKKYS
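material = IgMXP3 (ABCG2) plus far-red-tagged CCRF-Adr (ABCB1) cells | amount = 3 million cells/mL, equal mix of both lines | also added = JC-1 transporter substrate | dosing = one concentration, 6.6 µM final | schedule = 10 min at 25 °C | measured by = flow cytometric JC-1 green MFI at 530 nm | read-out basis = percent efflux inhibition, scaled nicardipine 100% to DMSO 0%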
WT yeast gro inh – growth inhibition of WT yeast, mitochondrial fusion screen; inhibition, % at 10 µM; 190,000 tested, 2.1% active; mitochondrial fusion phenotypic screen, WT strain; in the data active means inhibition above about 58%; tested in S. cerevisiae
RAM 5-FOA – restores 5-FOA growth of efflux-deficient yeast. AID 1305. shares compounds with RAM network inh. 1,200 tested, under 10 active. S. cerevisiae efflux-deficient reporter strain, 5-FOA growth OD615, 2 days. max inhibition, %; call rule not given here
Numbers stand for hits; i = inactive; nt = no result given. Shown are actives, neighbours in structure and some others; about 12% of the full set was active somewhere.

SMILES	Lmaj promast	ABCB1 inh	RAM network inh	ABCG2 inh	WT yeast gro inh	RAM 5-FOA
COc1cc(CC(=O)O)c(C(C)=O)cc1OC	i	i	i	i	i	nt
O=C(O)CC1S/C(=N/N=C/c2ccc(Br)cc2)N(c2ccccc2)C1=O (stereo not drawn)	i	i	12.9	i	i	i
O=C(O)C1CC=CCC1C(=O)Nc1ccccc1 (stereo not drawn)	i	i	i	i	i	nt
Cc1cc(C)c(NC(=O)c2ccc(CNS(=O)(=O)c3cc(C(F)(F)F)ccc3Cl)cc2)c(C)c1	i	i	i	i	i	nt
O=S1(=O)CCN(Cc2ccc(Cl)cc2)CC1	i	i	i	i	i	nt
O=C(NC(=S)NCCC1=CCCCC1)c1cccnc1	i	i	i	i	i	nt
COCC(=O)NNC(=S)Nc1cccc(C)c1C	i	i	i	i	i	nt
CCOC(=O)c1c(NC(=S)Nc2ccc(OC)cc2)sc2c1CCCCC2	i	i	15	i	i	i
CCOC(=O)CSc1nc(-c2ccccc2)nc2ccc(F)cc12	i	i	13	i	i	i
O=C(NNC(=O)c1ccc2c(c1)OCO2)NC1CCCCC1	i	i	i	i	i	nt
CC(=O)NC1(C(F)(F)F)C(=O)Nc2c1c(=O)[nH]c(=O)n2CC(C)C (stereo not drawn)	i	i	i	i	i	nt
CCOC(=O)c1cc(-c2ccccc2)n(CCC(=O)O)c1C	i	i	i	i	nt	nt
Cc1ccc(C)n1-c1ccc(C(=O)Nc2ccccc2F)cc1	i	i	i	i	i	nt
CCc1ccc(OCC(=O)N2c3ccccc3CCc3ccccc32)cc1	i	i	18	i	81	i
CCn1c(CCNC(=O)c2ccc(Cl)c(Cl)c2)nnc1SCCOc1ccc(OC)cc1	i	i	16	i	i	i
Cc1ccccc1-c1nnn(CC(=O)Nc2ccc3c(c2)OCCO3)n1	i	i	12	i	i	i
C=CCNC(=S)N/N=C/c1ccc(N(CC)Cc2ccccc2)cc1	i	i	15	i	69	i
Brc1cccc(-c2nnc3sc(CNCc4ccco4)cn23)c1	i	i	i	i	i	nt
COC(=O)c1ncccc1SC	i	i	i	i	i	nt
CCOC(=O)c1c(-c2ccccc2)csc1NC(=O)CSc1ccccc1	i	i	13.3	i	i	i
COc1cccc(C(=O)/C=C/c2ccc(N3CCCCC3)c([N+](=O)[O-])c2)c1	i	i	19	i	i	i
Cc1ccc(CSc2nc3sc(C)c(C)c3c(=O)n2Cc2ccco2)cc1	i	i	17	i	i	i
O=C(COC(=O)CCc1nc2ccccc2s1)NC(=O)NCc1ccco1	i	i	i	i	i	nt
CC(=O)c1cc(C(=O)c2ccccc2)sc1Nc1ccccc1	i	i	12	i	i	i
CNS(=O)(=O)c1cc(NC(C)=O)c(C)cc1C	i	i	i	i	i	nt
SMILES	Lmaj promast	ABCB1 inh	RAM network inh	ABCG2 inh	WT yeast gro inh	RAM 5-FOA
Cc1nn(C)c(C)c1S(=O)(=O)N1CCC(C(=O)NCCC2=CCCCC2)CC1	i	i	i	i	i	nt
O=[N+]([O-])c1ccc(C2Nc3cccc4cccc(c34)N2)cc1	i	i	11.8	i	i	i
O=C(c1ccco1)N1CCN(c2nnc(-c3ccccc3)c3ccccc23)CC1	i	i	i	i	i	nt
Cc1ccc(NC2=NCC(=O)N2Cc2ccc3c(c2)OCO3)cc1	i	i	i	i	i	nt
O=C(c1ccccc1)c1sc(N2CCCCCC2)nc1-c1ccccc1	i	i	12	i	i	i
O=C(Cn1cc(C(=O)c2ccco2)c2ccccc21)NC1CCCCC1	i	i	11.6	i	i	i
COc1ccccc1NC(=O)C(Sc1ccccc1)c1ccccc1 (stereo not drawn)	i	i	11	i	i	i
COC(CNC(=O)CNC(=S)N(Cc1ccccc1)Cc1cccnc1)OC	i	i	i	i	i	nt
CC(C)(C)OC(=O)CN1C(=O)C(Sc2n[nH]c(-c3ccccc3)n2)CCc2ccccc21 (stereo not drawn)	i	i	i	i	i	nt
CCOC(=O)C(C)(C)C(=O)C(C)(C)C(O)c1ccccn1 (stereo not drawn)	i	i	i	i	i	nt
CCC1(C)CC(CCNS(=O)(=O)c2ccc(C)cc2)(c2ccc(C)cc2)CCO1 (stereo not drawn)	51.8	i	15.9	i	i	i
CC(C)(C)C1CCc2sc(C(=O)NNC(=O)CCl)cc2C1 (stereo not drawn)	i	i	i	i	i	nt
O=C(CSc1nnc(NC(=O)C2CCCCC2)s1)NCc1ccco1	i	i	i	i	i	nt
Cc1ccccc1OCCC(=O)Nc1cccc(S(=O)(=O)Nc2ccccc2Cl)c1	i	i	17	i	i	i
COc1ccc2c(-c3ccccc3)cc(=O)[nH]c2c1	i	i	i	i	i	nt
COc1ccc(NC(=O)N2CCCC(c3nc(-c4ccc(C(C)C)cc4)no3)C2)cc1 (stereo not drawn)	i	i	11.7	i	72.2	i
O=C(c1ccncc1)N1CCN(c2ccc(F)cc2)CC1	i	i	i	i	i	nt
Cc1cccc(CSc2nc3sc(C)c(C)c3c(=O)n2Cc2ccco2)c1	i	i	22	i	i	i
Cc1cc(C)c(OC2(c3ccccc3)OC(=O)c3ccccc32)c(C)c1 (stereo not drawn)	i	i	12	i	79	i
COc1ccc(CNC(=O)c2noc(C)c2[N+](=O)[O-])cc1	i	i	i	i	i	nt
CCC(=O)N1CCc2cc(S(=O)(=O)NC(Cc3ccccc3)C(=O)NC3CCCCC3)ccc21 (stereo not drawn)	i	i	14	i	i	i
CC(C)(C)c1cc(Cc2ccccc2)[nH]n1	i	i	i	i	i	nt
O=C(/C=C/c1ccc(N2CCCCC2)c([N+](=O)[O-])c1)c1ccc(S(=O)(=O)N2CCCC2)cc1	100	i	12	i	i	i
O=C(/C=C/c1cccc(Br)c1)N1CCN(c2cccc(C(F)(F)F)c2)CC1	i	i	16	i	67	i
CCCCc1ccc(NC(=S)Nc2ccc(Cl)c(S(=O)(=O)N(C)C)c2)cc1	86.9	i	16.0	i	77.1	i
O=C(OCC#CCSc1nnc(-c2ccc(Br)cc2)o1)c1cccs1	i	i	16	i	i	i
COc1ccc(NC(=O)CN2CCC(C(N)=O)(N3CCCCC3)CC2)c(OC)c1	i	i	i	i	i	nt
COc1ccc(NC(=O)/C(=C\c2ccncc2)NC(=O)c2ccccc2)cc1	i	i	i	i	i	nt
CCOC(=O)C1=C(C)NC(C)=C(C(=O)OCC)C1C(=O)OCC(=O)N1CCc2ccccc2C1	i	i	i	i	i	nt
CCOc1ccc(NC2OCC(O)C(O)C2O)c([N+](=O)[O-])c1 (stereo not drawn)	i	i	i	i	i	nt
